Results collected from several papers.
Each line is one published result; the experiments were not run side by side.
CYP3A4: Cytochrome P450 3A4 (CYP3A4, Homo sapiens, UniProt P08684)

Structure (SMILES)	target or system	assay	test system	setting	quantity	value
COc1ccc2[nH]c([S+]([O-])Cc3ncc(C)c(OC)c3C)nc2c1 (centres unmarked)	CYP3A4	enzyme activity, inhibitor	–	30 µM, 1 h, pH 7.4	inhibition	50 to 60%
Cc1ccc(C(=O)Nc2ccc(CN3CCN(C)CC3)c(C(F)(F)F)c2)cc1C#Cc1cnc2[nH]ncc2c1	–	–	human, plasma	oral, 20 mg, healthy volunteers	Vd/F	8220 L
CN(C)c1ncnc2c1ncn2[C@@H]1O[C@H](CCl)[C@@H](NC(=O)[C@@H](CSC(c2ccccc2)c2ccccc2)NC(=O)OC(C)(C)C)[C@H]1O	Vero	cell growth or viability, MTT	–	–	CC50	67.4 µM
COc1cc(O)c2c(c1)C(=O)c1cc(C)cc(O)c1C2=O	CYP3A4	enzyme activity, inhibitor	human, liver microsomes	pH 7.4, testosterone probe	Ki	6.07 µM
Cl.[2H]C([2H])([2H])CC(=O)c1cnc(NC(=O)C2CC2)cc1Nc1cccc(-c2ncn(C([2H])([2H])[2H])n2)c1OC	–	–	human, plasma	oral, 10 mg, multiple doses, once daily, fasted	Vd/F	167 L
COc1ccc2c(c1)C[C@]1(OC)C(=O)/C(=C(O)\C=C\c3ccccc3)C(=O)C[C@]1(OC)O2	RAW264.7	cell growth or viability, MTT	–	15 µM, 24 h	viability	92.8%
CNC(=O)n1ccc2cc(Oc3ccnc(NC(=O)c4ccc(C5CCN(CCO)CC5)cc4)c3)c(OCCOC)cc21	–	–	human, plasma	oral, 35 mg, single dose, fasted, healthy volunteers	Vd/F	11800 L
CC(=O)O[C@@]12CO[C@@H]1C[C@H](O)[C@@]1(C)C(=O)[C@H](O)C3=C(C)[C@@H](OC(=O)[C@H](O)[C@@H](NC(=O)OC(C)(C)C)c4ccccc4)C[C@@](O)([C@@H](OC(=O)c4ccccc4)[C@H]21)C3(C)C	–	–	male Kunming mouse, lung	oral, 20 mg/kg	Cmax	142 ng/g
CC(=O)OC[C@@]1(COC(=O)c2ccccc2)O[C@H]1/C=C\COC(=O)c1ccccc1	RAW264.7	cell growth or viability, MTT	–	15 µM, 24 h	viability	99.8%
Cn1cc(Nc2nc(N)nc(-c3cccc(-n4ccc5cc(C6CC6)cc(F)c5c4=O)c3CO)n2)cn1	–	–	human, plasma	oral, 900 mg, single dose, fasted, suspension	Vd/F	212 L
CCN1CCN(Cc2ccc(NC(=O)c3ccc(C)c(NC(=O)c4cncc(-c5cccs5)c4)c3)cc2C(F)(F)F)CC1	–	–	mouse, plasma	intraperitoneal, 30 mg/kg, single dose	Cmax	716 ng/mL
NC(=S)NN=Cc1ncccc1N	–	–	human, plasma	oral	Vd/F	223 L
COc1ccc2c(c1)C[C@H]1[C@@H](OC(=O)c3ccccc3)[C@H](OC(C)=O)C(COC(=O)c3ccccc3)=C[C@H]1O2	RAW264.7	cell growth or viability, MTT	–	15 µM, 24 h	viability	91.9%
COCCCOc1ccnc(C[S+]([O-])c2nc3ccccc3[nH]2)c1C (centres unmarked)	CYP3A4	enzyme activity, inhibitor	–	30 µM, 1 h, pH 7.4	inhibition	50 to 60%
